Measurements published in BindingDB's records for doi:10.1021/jm00108a037 (Katholieke Universiteit Leuven, 1991).

What was measured:
[1] = biological target: T1, Acyl-protein thioesterase 1 (Rattus norvegicus, UniProt P70470); assay: ChEBML_100186
Description: in vitro inhibitory activity against Lysosomal phospholipase A1 consisting of negatively charged liposomes and lysosomal extracts. p<0.05

[2] = biological target: T1, Acyl-protein thioesterase 1; assay: in vitro inhibitory activity against Lysosomal phospholipase A1 consisting of negatively charged liposomes and lysosomal extracts.
In short: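 Lysosomal phospholipase activity measured on labeled phosphatidylcholine incorporated into negatively charged liposomes, read as release of labeled lysophosphatidylcholine.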

T1 sequence (P70470 whole entry): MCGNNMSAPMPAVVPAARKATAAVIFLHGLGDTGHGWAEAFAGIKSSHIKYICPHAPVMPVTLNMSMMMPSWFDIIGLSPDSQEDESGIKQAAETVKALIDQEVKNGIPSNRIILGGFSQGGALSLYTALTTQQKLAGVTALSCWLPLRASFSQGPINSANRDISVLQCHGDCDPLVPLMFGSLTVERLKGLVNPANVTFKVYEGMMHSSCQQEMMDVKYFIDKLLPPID

IC50 [1]	IC50 [2]	SMILES
79 µM		NCC1OC(OC2C(N)CC(N)(CO)C(OC3OC(CO)C(O)C(N)C3O)C2O)C(N)C(O)C1O (centres undefined)
	105 µM	NCC1OC(OC2C(N)CC(N)(CO)C(OC3OC(CCl)C(O)C(N)C3O)C2O)C(N)C(O)C1O (centres undefined)
	119 µM	CC(=O)NCC1OC(OC2C(O)C(OC3OC(CN)C(O)C(O)C3N)C(N)CC2(N)CO)C(O)C(N)C1O (centres undefined)
95 µM		[N-]=[N+]=NCC1OC(OC2C(O)C(OC3OC(CN)C(O)C(O)C3N)C(N)CC2(N)CO)C(O)C(N)C1O (centres undefined)
